{"source": "paper PMC3966491", "about": "(Chemical biology & drug design, 2013)", "key": {"[1]": {"test_system": "21 protein kinases including SPHK1, SPHK2, FES and AURKB", "assay": "in vitro selectivity against 21 protein kinases", "assay_type": "biochemical", "settings": "21 protein kinases previously inhibited by compound 1"}, "[2]": {"assay": "in vitro plasma stability", "assay_type": "in vitro ADME"}, "[3]": {"test_system": "phosphorylation of IKK Ser176/180 and total IκB levels", "assay": "Western blot of NF-κB pathway in TNF-α stimulated UACC903 cells", "assay_type": "cell-based, human", "settings": "10 μM, 1 hour prior to TNF-α stimulation (20 ng/ml)"}, "[4]": {"target": "AKT3 (PKB gamma) (Homo sapiens, UniProt Q9Y243)", "sequence (Q9Y243 whole entry)": "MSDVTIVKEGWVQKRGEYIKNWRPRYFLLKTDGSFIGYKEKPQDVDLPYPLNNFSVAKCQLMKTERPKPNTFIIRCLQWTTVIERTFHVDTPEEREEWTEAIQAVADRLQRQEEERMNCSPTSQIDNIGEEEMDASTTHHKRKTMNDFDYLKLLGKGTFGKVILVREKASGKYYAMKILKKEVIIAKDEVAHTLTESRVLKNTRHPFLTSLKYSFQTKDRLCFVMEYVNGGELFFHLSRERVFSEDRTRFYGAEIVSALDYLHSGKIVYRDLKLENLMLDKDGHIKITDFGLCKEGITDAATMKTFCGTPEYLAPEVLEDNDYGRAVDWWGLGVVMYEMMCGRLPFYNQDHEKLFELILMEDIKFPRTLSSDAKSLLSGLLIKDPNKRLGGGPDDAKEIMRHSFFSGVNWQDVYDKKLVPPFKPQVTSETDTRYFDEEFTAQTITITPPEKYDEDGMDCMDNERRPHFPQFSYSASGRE", "assay": "AKT3 in vitro kinase assay", "assay_type": "biochemical", "summary_of_the_method": "(§1)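 Z′-LYTE assay. Enzyme per 10 μL reaction: AKT1 0.34–7.65 ng, AKT2 1–40 ng, or AKT3 0.56–8.3 ng. Reaction contained 2 μM Ser/Thr 06 peptide, ATP at Km, 50 mM HEPES pH 7.5, 0.01% BRIJ-35, 10 mM MgCl2 and 1 mM EGTA. After 1 h, Development Reagent A (1:2048) protease cleaved non-phosphorylated peptide. Read-out was the coumarin 445 nm/fluorescein 520 nm emission ratio; curves were fitted.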"}, "[5]": {"assay": "in vitro microsomal stability", "assay_type": "in vitro ADME"}, "[6]": {"test_system": "Human UACC903 melanoma cells xenograft", "assay": "in vivo melanoma xenograft study", "settings": "oral gavage twice a week, 10 mg/kg and 25 mg/kg, single agent, nude mice"}, "[7]": {"target": "AKT1 (PKB alpha) (Homo sapiens, UniProt P31749)", "sequence (P31749 whole entry)": "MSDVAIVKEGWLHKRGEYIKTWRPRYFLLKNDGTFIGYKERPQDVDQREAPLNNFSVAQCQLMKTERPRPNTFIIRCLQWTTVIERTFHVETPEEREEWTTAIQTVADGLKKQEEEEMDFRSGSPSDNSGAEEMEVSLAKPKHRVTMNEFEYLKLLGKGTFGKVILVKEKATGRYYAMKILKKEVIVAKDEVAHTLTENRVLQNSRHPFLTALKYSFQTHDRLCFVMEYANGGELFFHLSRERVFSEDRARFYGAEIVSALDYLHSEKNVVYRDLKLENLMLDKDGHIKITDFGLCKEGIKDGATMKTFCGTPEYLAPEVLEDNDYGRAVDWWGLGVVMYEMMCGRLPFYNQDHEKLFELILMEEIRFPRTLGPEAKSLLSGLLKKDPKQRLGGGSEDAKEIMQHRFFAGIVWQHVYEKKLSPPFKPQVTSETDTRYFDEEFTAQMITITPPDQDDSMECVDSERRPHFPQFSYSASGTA", "assay": "AKT1 in vitro kinase assay", "assay_type": "biochemical", "summary_of_the_method": "as §1"}, "[8]": {"target": "T1, CHUK (IKK alpha) (Homo sapiens, UniProt O15111)", "T1 sequence (O15111 1-745)": "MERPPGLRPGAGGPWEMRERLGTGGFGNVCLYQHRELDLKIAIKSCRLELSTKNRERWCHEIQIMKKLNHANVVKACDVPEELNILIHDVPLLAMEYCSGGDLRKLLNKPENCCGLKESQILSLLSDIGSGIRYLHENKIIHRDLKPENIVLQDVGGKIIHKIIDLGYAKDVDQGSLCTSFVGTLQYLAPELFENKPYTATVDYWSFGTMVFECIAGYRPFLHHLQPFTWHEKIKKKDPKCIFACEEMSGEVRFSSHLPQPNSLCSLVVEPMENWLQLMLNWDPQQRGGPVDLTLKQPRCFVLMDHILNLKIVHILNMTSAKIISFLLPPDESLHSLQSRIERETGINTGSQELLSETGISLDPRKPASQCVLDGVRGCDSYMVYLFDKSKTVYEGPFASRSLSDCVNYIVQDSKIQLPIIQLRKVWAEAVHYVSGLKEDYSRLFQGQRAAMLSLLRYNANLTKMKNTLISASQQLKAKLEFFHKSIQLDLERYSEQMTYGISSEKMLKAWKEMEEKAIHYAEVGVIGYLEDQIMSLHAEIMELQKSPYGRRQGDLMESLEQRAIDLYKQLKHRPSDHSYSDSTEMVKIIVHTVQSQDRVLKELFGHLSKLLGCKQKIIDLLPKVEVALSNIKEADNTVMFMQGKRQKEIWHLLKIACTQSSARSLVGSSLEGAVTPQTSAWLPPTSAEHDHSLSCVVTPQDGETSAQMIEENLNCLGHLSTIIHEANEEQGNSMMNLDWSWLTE", "assay": "IKKα", "assay_type": "biochemical", "summary_of_the_method": "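ADAPTA ADP-detection format. Detection mix added EDTA (stop), europium-labelled anti-ADP antibody and Alexa Fluor 647 ADP tracer; ADP formation was taken from the emission ratio. Where noted, IC50 was predicted from % inhibition at 1 μM test compound, mean of two experiments.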"}, "[9]": {"target": "AKT2 (PKB beta) (Homo sapiens, UniProt P31751)", "sequence (P31751 whole entry)": "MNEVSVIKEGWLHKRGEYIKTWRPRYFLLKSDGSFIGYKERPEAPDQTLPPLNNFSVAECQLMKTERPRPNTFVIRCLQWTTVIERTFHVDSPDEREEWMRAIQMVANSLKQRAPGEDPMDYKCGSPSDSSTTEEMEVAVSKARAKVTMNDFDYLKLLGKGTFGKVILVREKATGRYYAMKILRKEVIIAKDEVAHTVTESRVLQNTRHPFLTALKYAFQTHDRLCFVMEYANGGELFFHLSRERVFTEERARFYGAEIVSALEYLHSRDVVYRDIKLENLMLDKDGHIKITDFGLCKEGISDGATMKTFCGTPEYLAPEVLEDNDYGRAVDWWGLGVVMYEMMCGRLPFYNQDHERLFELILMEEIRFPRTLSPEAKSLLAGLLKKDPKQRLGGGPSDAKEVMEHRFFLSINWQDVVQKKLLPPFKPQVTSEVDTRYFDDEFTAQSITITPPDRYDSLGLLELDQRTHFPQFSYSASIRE", "assay": "AKT2 in vitro kinase assay", "assay_type": "biochemical", "summary_of_the_method": "as §1"}, "[10]": {"test_system": "AKT levels and phosphorylation of its substrate PRAS40", "assay": "Western blot of AKT pathway in melanoma UACC903 cells", "assay_type": "cell-based, human", "settings": "4 hours"}, "[11]": {"test_system": "UACC903 xenograft tumor sections", "assay": "TUNEL and IκB immunohistochemistry of xenograft tumor sections", "assay_type": "in vivo, nude mice", "settings": "tumors from treated mice vs vehicle, after 28 days", "summary_of_the_method": "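Female nude mice (6–7 weeks) received 1×10^6 UACC903 cells in PBS subcutaneously in the flank. After 4 weeks, tumours were fixed, paraffin-sectioned, immunostained (DAB, haematoxylin) or TUNEL-stained, then scanned. Scores: TUNEL-positive nuclei/area and IκB immunoscore/area; error bars SEM.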"}, "[12]": {"target": "T2, IKBKB (IKK beta) (Homo sapiens, UniProt O14920)", "T2 sequence (O14920 1-756)": "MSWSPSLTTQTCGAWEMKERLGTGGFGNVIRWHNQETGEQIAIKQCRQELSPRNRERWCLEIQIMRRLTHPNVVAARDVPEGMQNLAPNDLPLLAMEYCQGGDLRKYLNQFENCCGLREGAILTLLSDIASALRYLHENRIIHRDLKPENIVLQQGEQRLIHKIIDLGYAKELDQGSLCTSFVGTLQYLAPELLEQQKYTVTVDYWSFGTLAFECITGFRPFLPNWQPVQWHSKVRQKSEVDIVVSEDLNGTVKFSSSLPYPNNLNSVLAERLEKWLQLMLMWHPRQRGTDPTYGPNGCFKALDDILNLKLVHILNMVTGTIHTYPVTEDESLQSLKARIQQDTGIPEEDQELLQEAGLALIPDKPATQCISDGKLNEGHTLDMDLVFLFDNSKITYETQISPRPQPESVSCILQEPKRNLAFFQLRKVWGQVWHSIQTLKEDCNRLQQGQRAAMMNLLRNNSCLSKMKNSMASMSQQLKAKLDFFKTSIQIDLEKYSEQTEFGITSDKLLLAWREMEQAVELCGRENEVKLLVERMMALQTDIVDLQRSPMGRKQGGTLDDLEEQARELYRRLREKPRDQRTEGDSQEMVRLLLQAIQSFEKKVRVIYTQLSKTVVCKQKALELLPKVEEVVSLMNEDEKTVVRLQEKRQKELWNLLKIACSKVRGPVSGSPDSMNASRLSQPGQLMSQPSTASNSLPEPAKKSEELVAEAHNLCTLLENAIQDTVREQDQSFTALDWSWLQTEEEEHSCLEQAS", "assay": "IKKβ", "assay_type": "biochemical", "summary_of_the_method": "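Z′-LYTE format. Development used Reagent B (1:64) protease; read-out was the coumarin 445 nm/fluorescein 520 nm emission ratio. Where noted, IC50 was predicted from % inhibition at 10 μM test compound, mean of two experiments.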"}}, "data": [{"molecule": "O=C(/C=C/c1nc2cc(F)ccc2[nH]1)c1c(-c2ccccc2)c2cc(Cl)ccc2[nH]c1=O", "note": "[compound 42, (E)-6-chloro-3-(3-(5-fluoro-1H-benzo[d]imidazol-2-yl)acryloyl)-4-phenylquinolin-2(1H)-one]", "values": [{"measurement": "IC50 values against all the selected kinases (in words)", "setting": "[1]", "value": "low micromolar range"}, {"measurement": "plasma stability", "setting": "[2]", "value": "favorable"}, {"measurement": "inhibition of phosphorylation of IKK Ser176/180 and total IκB levels", "setting": "[3]", "value": "effectively inhibited"}, {"measurement": "IC50", "setting": "[4]", "value": 6.49, "unit": "µM"}, {"measurement": "microsomal stability", "setting": "[5]", "value": "favorable"}, {"measurement": "tumor growth in xenograft", "setting": "[6]", "value": "Remarkable tumor growth/suppression"}, {"measurement": "IC50", "setting": "[7]", "value": 5.01, "unit": "µM"}, {"measurement": "IC50", "setting": "[8]", "value": 6.03, "unit": "µM"}, {"measurement": "IC50", "setting": "[9]", "value": 3.43, "unit": "µM"}, {"measurement": "inhibition of AKT levels and PRAS40 phosphorylation", "setting": "[10]", "value": "effectively inhibited"}, {"measurement": "IκB expression in tumors", "setting": "[11]", "value": "higher IκB expression"}, {"measurement": "apoptosis in tumors (TUNEL staining)", "setting": "[11]", "value": "higher levels of apoptosis"}, {"measurement": "IC50", "setting": "[12]", "value": 1.9, "unit": "µM"}]}]}
